Source: ChEMBL document CHEMBL1144886, “Structure-based design, synthesis, and antimicrobial activity of indazole-derived SAH/MTA nucleosidase inhibitors” (J Med Chem, 2003)
≈ marks a conversion by molar mass, not a printed value.

How the values were obtained:
[1] = molecular target: 5'-methylthioadenosine/S-adenosylhomocysteine nucleosidase (Escherichia coli O157:H7, UniProt P0AF14); assay: Inhibition of Escherichia coli S-adenosyl homocysteine/methylthioadenosine nucleosidase (MTA/SAH nucleosidase)
Chain of 5'-methylthioadenosine/S-adenosylhomocysteine nucleosidase (P0AF14 whole entry): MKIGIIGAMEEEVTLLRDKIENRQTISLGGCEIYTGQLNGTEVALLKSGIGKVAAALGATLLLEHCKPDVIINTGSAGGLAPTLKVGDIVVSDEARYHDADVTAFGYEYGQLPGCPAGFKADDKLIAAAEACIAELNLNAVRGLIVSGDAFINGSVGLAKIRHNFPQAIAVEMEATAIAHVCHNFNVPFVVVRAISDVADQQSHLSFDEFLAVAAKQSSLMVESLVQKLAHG
Summary of the method: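 Recombinant His-tagged E. coli enzyme (IPTG-induced in E. coli, IMAC-purified), 50 pM, incubated 10 min at room temperature with 2.5 μM MTA and inhibitor at 0.005–100 μM; 200 μL final volume. Reaction stopped with TFA. Remaining MTA quantified by RP-HPLC (C8) peak integration, and turnover plotted for IC50. Ki derived using Km 1.0 μM for MTA.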

Neisseria meningitidis = assay: Minimum inhibitory concentration against Neisseria meningitidis; type: functional
Streptococcus pneumoniae = assay: Minimum inhibitory concentration against Streptococcus pneumoniae; type: functional
Streptococcus pyogenes = assay: Minimum inhibitory concentration against Streptococcus pyogenes; type: functional

How did the Ki [1] turn out when `CC(C)CNc1cc(NS(=O)(=O)c2cccc(-c3cccc(CCO)c3)c2)cc2c(Cl)[nH]nc12` was run?
The Ki was 25 nM.

For `Cc1n[nH]c2ccc(NS(=O)(=O)c3ccc(Cl)cc3)cc12`, which Ki [1] is on record?
Its Ki is 4000 nM.

With `CN(C)c1cccc2c(S(=O)(=O)Nc3ccc4c[nH]nc4c3)cccc12` as the molecule, how does the Ki [1] read?
Its Ki is 1000 nM.

`Cc1n[nH]c2c(NCC(C)C)cc(NS(=O)(=O)c3cccc(-c4ccccc4)c3)cc12` was tested. Which Ki [1] did it give?
The Ki was 498 nM.

With `Cc1nccc(-c2cccc(S(=O)(=O)Nc3cc(NCC(C)C)c4[nH]nc(C)c4c3)c2)n1` as the molecule, how does the Ki [1] read?
Its Ki is 191 nM.

How did the Ki [1] turn out when `O=S(=O)(Nc1cc(NCc2ccccc2)c2[nH]nc(Cl)c2c1)c1ccc(Cl)cc1` was run?
The Ki was 1800 nM.

Which Ki [1] does the source give for `Cc1nccc(-c2cccc(S(=O)(=O)Nc3cc(NCC(C)C)c4n[nH]c(Cl)c4c3)c2)n1` here?
Its Ki is 36 nM.

For `CN(C)c1cccc2c(S(=O)(=O)Nc3ccc4[nH]ncc4c3)cccc12`, which Ki [1] is on record?
Its Ki is 2800 nM.

For `CSc1cccc(-c2cccc(S(=O)(=O)Nc3cc(NCC(C)C)c4[nH]nc(Cl)c4c3)c2)c1`, which Ki [1] is on record?
The Ki was 17 nM.

Which results are given for `Cc1cc(-c2cccc(S(=O)(=O)Nc3cc(NCC(C)C)c4n[nH]c(Cl)c4c3)c2)ccc1Cl`?
MIC (Neisseria meningitidis): 7.5 µM (≈ 3.78 µg/mL); Ki [1]: 3.9 nM; MIC (Streptococcus pneumoniae): 7.5 µM (≈ 3.78 µg/mL); MIC (Streptococcus pyogenes): 7.5 µM (≈ 3.78 µg/mL)

For `Cc1cc(-c2cccc(S(=O)(=O)Nc3cc(NCC(C)C)c4n[nH]c(Cl)c4c3)c2)ccc1F`, which Ki [1] is on record?
The Ki was 14.6 nM.

`CC(C)CNc1cc(NS(=O)(=O)c2cccc(-c3ccc(Cl)c(Cl)c3)c2)cc2c(Cl)[nH]nc12` was tested. Which MIC (Neisseria meningitidis) did it give?
The MIC was 1.88 µM (≈ 0.982 µg/mL).

And the Ki [1]?
Its Ki is 1.6 nM.

And the MIC (Streptococcus pneumoniae)?
Its MIC is 7.5 µM (≈ 3.93 µg/mL).

And the MIC (Streptococcus pyogenes)?
The MIC was 7.5 µM (≈ 3.93 µg/mL).

Which Ki [1] does the source give for `O=S(=O)(Nc1cc(NCCc2ccccc2)c2[nH]nc(Cl)c2c1)c1ccc(Cl)cc1` here?
Its Ki is 2300 nM.

How did the Ki [1] turn out when `O=S(=O)(Nc1cc(NCC2CC2)c2[nH]nc(Cl)c2c1)c1ccc(Cl)cc1` was run?
Its Ki is 500 nM.

How did the MIC (Neisseria meningitidis) turn out when `CC(C)CNc1cc(NS(=O)(=O)c2cccc(-c3ccncc3)c2)cc2c(Cl)[nH]nc12` was run?
The MIC was 10 µM (≈ 4.56 µg/mL).

What about the Ki [1] of the same molecule?
The Ki was 52 nM.

What about the MIC (Streptococcus pyogenes) of the same molecule?
Its MIC is greater than 20 µM.

`Cc1cccc(-c2cccc(S(=O)(=O)Nc3cc(NCC(C)C)c4n[nH]c(Cl)c4c3)c2)c1` was tested. Which Ki [1] did it give?
The Ki was 36 nM.

What does the source list for `CC(C)CNc1cc(NS(=O)(=O)c2cccc(-c3ccc(Cl)cc3)c2)cc2c(Cl)[nH]nc12`?
MIC (Neisseria meningitidis): 2.5 µM (≈ 1.22 µg/mL); Ki [1]: 12.5 nM; MIC (Streptococcus pneumoniae): 2.5 µM (≈ 1.22 µg/mL); MIC (Streptococcus pyogenes): 1.25 µM (≈ 0.612 µg/mL)

How did the Ki [1] turn out when `CC(C)CNc1cc(NS(=O)(=O)c2cccc(-c3cnc4ccccc4c3)c2)cc2c(Cl)[nH]nc12` was run?
The Ki was 10.8 nM.

With `CCNc1cc(NS(=O)(=O)c2ccc(Cl)cc2)cc2c(Cl)[nH]nc12` as the molecule, how does the Ki [1] read?
Its Ki is 2700 nM.

Which Ki [1] does the source give for `CC(C)(C)CCNc1cc(NS(=O)(=O)c2ccc(Cl)cc2)cc2c(Cl)[nH]nc12` here?
The Ki was 6500 nM.

`Cc1n[nH]c2c(NCC(C)C)cc(NS(=O)(=O)c3cccc(-c4ccncc4)c3)cc12` was tested. Which Ki [1] did it give?
The Ki was 240 nM.

With `Cc1n[nH]c2c(NCC(C)C)cc(NS(=O)(=O)c3cccc(-c4cccc(C(F)(F)F)c4)c3)cc12` as the molecule, how does the MIC (Neisseria meningitidis) read?
Its MIC is 20 µM (≈ 10.1 µg/mL).

What about the Ki [1] of the same molecule?
The Ki was 20 nM.

And the MIC (Streptococcus pyogenes)?
Its MIC is greater than 20 µM.

With `CC(C)CNc1cc(NS(=O)(=O)c2cccc(-c3ccccc3)c2)cc2c(Cl)[nH]nc12` as the molecule, how does the MIC (Neisseria meningitidis) read?
Its MIC is 2.5 µM (≈ 1.14 µg/mL).

What about the Ki [1] of the same molecule?
Its Ki is 94 nM.

What about the MIC (Streptococcus pyogenes) of the same molecule?
Its MIC is greater than 20 µM.

With `CC(C)CNc1cc(NS(=O)(=O)c2cccc(-c3ccc(F)c(F)c3)c2)cc2c(Cl)[nH]nc12` as the molecule, how does the Ki [1] read?
The Ki was 8.1 nM.

What does the source list for `CC(=O)Nc1cc(NS(=O)(=O)c2ccc(Cl)cc2)cc2c(Cl)[nH]nc12`?
MIC (Neisseria meningitidis): 5 µM (≈ 2 µg/mL); Ki [1]: 11000 nM; MIC (Streptococcus pneumoniae): 5 µM (≈ 2 µg/mL); MIC (Streptococcus pyogenes): 7.5 µM (≈ 2.99 µg/mL)

`CN(C)c1cccc2c(S(=O)(=O)Nc3ccc4[nH]nc(Cl)c4c3)cccc12` was tested. Which Ki [1] did it give?
Its Ki is 22000 nM.

`Cc1cc(-c2cccc(S(=O)(=O)Nc3cc(NCC(C)C)c4n[nH]c(Cl)c4c3)c2)ccn1` was tested. Which Ki [1] did it give?
Its Ki is 28.5 nM.

With `CCc1cccc(-c2cccc(S(=O)(=O)Nc3cc(NCC(C)C)c4[nH]nc(C)c4c3)c2)c1` as the molecule, how does the Ki [1] read?
Its Ki is 125 nM.

How did the MIC (Neisseria meningitidis) turn out when `Cc1cccc(-c2cccc(S(=O)(=O)Nc3cc(NCC(C)C)c4[nH]nc(C)c4c3)c2)c1` was run?
The MIC was 20 µM (≈ 8.97 µg/mL).

And the Ki [1]?
The Ki was 100 nM.

What about the MIC (Streptococcus pyogenes) of the same molecule?
Its MIC is greater than 20 µM.

With `Cc1n[nH]c2ccc(NS(=O)(=O)c3cccc4c(N(C)C)cccc34)cc12` as the molecule, how does the Ki [1] read?
Its Ki is 64000 nM.

For `O=S(=O)(Nc1ccc2[nH]nc(Cl)c2c1)c1ccc(Cl)cc1`, which Ki [1] is on record?
The Ki was 5200 nM.

With `CC(C)CNc1cc(NS(=O)(=O)c2ccc(Cl)cc2)cc2c(Cl)[nH]nc12` as the molecule, how does the MIC (Neisseria meningitidis) read?
Its MIC is 5 µM (≈ 2.07 µg/mL).

What about the Ki [1] of the same molecule?
Its Ki is 760 nM.

What about the MIC (Streptococcus pyogenes) of the same molecule?
The MIC was greater than 20 µM.

What does the source list for `CC(C)CNc1cc(NS(=O)(=O)c2cccc(-c3ccc(F)c(Cl)c3)c2)cc2c(Cl)[nH]nc12`?
MIC (Neisseria meningitidis): 1.88 µM (≈ 0.951 µg/mL); Ki [1]: 3.4 nM; MIC (Streptococcus pneumoniae): 3.75 µM (≈ 1.9 µg/mL); MIC (Streptococcus pyogenes): 3.75 µM (≈ 1.9 µg/mL)

For `CC(C)CNc1cc(NS(=O)(=O)c2cccc(-c3cccc(C(F)(F)F)c3)c2)cc2c(Cl)[nH]nc12`, which Ki [1] is on record?
The Ki was 11 nM.

Which Ki [1] does the source give for `CC(C)=CCNc1cc(NS(=O)(=O)c2ccc(Cl)cc2)cc2c(Cl)[nH]nc12` here?
The Ki was 2200 nM.

How did the MIC (Neisseria meningitidis) turn out when `CC(C)CNc1cc(NS(=O)(=O)c2cccc(-c3ccc(C(F)(F)F)cc3)c2)cc2c(Cl)[nH]nc12` was run?
The MIC was 5 µM (≈ 2.61 µg/mL).

And the Ki [1]?
Its Ki is 13 nM.

What about the MIC (Streptococcus pyogenes) of the same molecule?
The MIC was greater than 20 µM.

For `CC(C)CCNc1cc(NS(=O)(=O)c2ccc(Cl)cc2)cc2c(Cl)[nH]nc12`, which Ki [1] is on record?
The Ki was 4900 nM.

How did the Ki [1] turn out when `O=S(=O)(Nc1ccc2c[nH]nc2c1)c1ccc(Cl)cc1` was run?
The Ki was 17000 nM.

Which Ki [1] does the source give for `CC(C)(C)CNc1cc(NS(=O)(=O)c2ccc(Cl)cc2)cc2c(Cl)[nH]nc12` here?
The Ki was 1200 nM.

With `O=S(=O)(Nc1ccc2[nH]ncc2c1)c1ccc(Cl)cc1` as the molecule, how does the Ki [1] read?
Its Ki is 27000 nM.
